Each block holds one molecule with its values, some of them ahead of it.
Experiments:
Prothrombin = Prothrombin (Homo sapiens, UniProt P00734); experiment: Inhibition of human thrombin using CH3SO2-D-Cha-Gly-Arg-pNA as substrate after 5 to 10 mins by micro plate reader analysis
Trypsin = Trypsin (Sus scrofa, UniProt P00761); experiment: Inhibition of pig trypsin using CH3SO2-D-Cha-Gly-Arg-pNA as substrate after 5 to 10 mins by micro plate reader analysis
[1] = target: Vitamin K-dependent protein C (Homo sapiens, UniProt P04070); experiment: Inhibition of human activated protein C using H-D-Lys(Cbz)-Pro-Arg-pNA as substrate after 5 to 10 mins by micro plate reader analysis
Plasma kallikrein = Plasma kallikrein (Homo sapiens, UniProt P03952); experiment: Inhibition of human plasma kallikrein using H-D-Pro-Phe-Arg-pNA as substrate after 5 to 10 mins by micro plate reader analysis
Coagulation factor X = Coagulation factor X (Homo sapiens, UniProt P00742); experiment: Inhibition of human factor Xa using CH3OCO-D-Cha-Gly-Arg-pNA as substrate after 5 to 10 mins by micro plate reader analysis
Plasminogen = Plasminogen (Homo sapiens, UniProt P00747); experiment: Inhibition of human plasmin protease domain using Tos-Gly-Pro-Lys-pNA as substrate by micro plate reader analysis
Coagulation factor XII = Coagulation factor XII (Homo sapiens, UniProt P00748); experiment: Inhibition of human FXIIa
[2] = target: Urokinase-type plasminogen activator (Homo sapiens, UniProt P00749); experiment: Inhibition of human uPA
[3] = target: Tissue-type plasminogen activator (Homo sapiens, UniProt P00750); experiment: Inhibition of human tPA
Plasma [4] = experiment: Anticoagulant activity in human plasma assessed as concentration required to thrombin time; type: functional
Summary of the method: (§1)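 Clotting time measured in human plasma spiked with inhibitor. Value reported as EC200, the concentration that doubles the clotting time.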

Rattus norvegicus = species on record: Rattus norvegicus; experiment: Displacement of [3H]batrachotoxinin from wistar rat Na channel at 10 uM
Summary of the method: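 Single-point radioligand binding screen at 10 μM test compound, run by a contract lab under its own protocol. Read-out is percent binding, where negative values mean no binding.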

[5] = target: Cytochrome P450 2C19 (Homo sapiens) (UniProt P33261); experiment: Inhibition of human recombinant CYP2C19 expressed in Trichoplusia ni BTI-TN-5B1-4 cells preincubated for 15 mins measured after 30 mins by spectrofluorimetry
[6] = target: Complement C1r subcomponent (Homo sapiens, UniProt P00736); experiment: Inhibition of human C1r
Coagulation factor IX = Coagulation factor IX (Homo sapiens, UniProt P00740); experiment: Inhibition of human FIXa
Serine protease 1 = Serine protease 1 (Homo sapiens, UniProt P07477); experiment: Inhibition of human trypsin
[7] = target: Complement C1s subcomponent (Homo sapiens, UniProt P09871); experiment: Inhibition of human C1s
[8] = Thermodynamic solubility of the compound in 0.9% saline; type: physicochemical; conditions: read-out: Therm_solubility
[9] = target: L-type Ca channel, dihydropyridine site (Rattus norvegicus, UniProt P22002+P27732+Q02485); experiment: Displacement of [3H]nitrendipine from wistar rat Ca channel L-type dihydropyridine receptor at 10 uM; conditions: probe [3H]nitrendipine
Summary of the method: (§2)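 Radioligand binding to the ion channel with test compound at 10 μM. Result expressed as % binding; negative values are read as no binding. Assays run by a contract laboratory.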

hERG (KCNH2) = hERG (KCNH2) (Homo sapiens, UniProt Q12809); experiment: Displacement of [3H]astemizole from human ERG channel at 10 uM; conditions: probe [3H]astemizole; summary of the method: as §2
[10] = target: L-type Ca channel, phenylalkylamine site (Rattus norvegicus, UniProt P22002+P27732+Q02485); experiment: Displacement of [3H](-)-desmethoxyverapamil from wistar rat Ca channel L-type phenylalkylamine receptor at 10 uM; conditions: probe [3H](-)-desmethoxyverapamil; summary of the method: as §2
Plasma [11] = experiment: Anticoagulant activity in human plasma assessed as concentration required to prothrombin time; type: functional; summary of the method: as §1
Plasma [12] = experiment: Anticoagulant activity in human plasma assessed as concentration required to activated partial thromboplastin time; type: functional; summary of the method: as §1
[13] = target: Cytochrome P450 1A2 (Homo sapiens) (UniProt P05177); experiment: Inhibition of human recombinant CYP1A2 expressed in Trichoplusia ni BTI-TN-5B1-4 cells preincubated for 15 mins measured after 45 mins by spectrofluorimetry
[14] = target: L-type Ca channel, benzothiazepine site (Rattus norvegicus, UniProt P22002+P27732+Q02485); experiment: Displacement of [3H]diltiazem from wistar rat Ca channel L-type benzothiazepine receptor at 10 uM; conditions: probe [3H]diltiazem; summary of the method: as §2
Cytochrome P450 2C9 = Cytochrome P450 2C9 (Homo sapiens, UniProt P11712); experiment: Inhibition of human recombinant CYP2C9 expressed in Trichoplusia ni BTI-TN-5B1-4 cells preincubated for 15 mins measured after 45 mins by spectrofluorimetry; type: ADME, cell-based
[15] = Metabolic stability in human liver microsomes assessed as degradation after 60 mins; type: ADME, Microsome; conditions: read-out: Drug degradation
Cytochrome P450 3A4 = Cytochrome P450 3A4 (Homo sapiens, UniProt P08684); experiment: Inhibition of human recombinant CYP3A4 expressed in Trichoplusia ni BTI-TN-5B1-4 cells preincubated for 15 mins measured after 30 mins by spectrofluorimetry; type: ADME, cell-based
Coagulation factor XI = Coagulation factor XI (Homo sapiens, UniProt P03951); experiment: Inhibition of human FXIa
Cytochrome P450 2D6 = Cytochrome P450 2D6 (Homo sapiens, UniProt P10635); experiment: Inhibition of human recombinant CYP2D6 expressed in Trichoplusia ni BTI-TN-5B1-4 cells preincubated for 15 mins measured after 45 mins by spectrofluorimetry; type: ADME, cell-based
Plasma [16] = experiment: Anticoagulant activity in human plasma assessed as tPA-induced fibrinolysis; type: functional; conditions: in the assay text read “Antifibrinolytic activity” for “Anticoagulant activity”
Summary of the method: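 tPA-induced fibrinolysis in human plasma. Value reported as EC200, the inhibitor concentration that doubles the clot-to-lysis time.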

[17] = Fraction unbound in human plasma; type: ADME, cell-free
Kallikrein-1 = Kallikrein-1 (Homo sapiens, UniProt P06870); experiment: Inhibition of urinary kallikrein (unknown origin)
Chain of Kallikrein-1 (P06870 whole entry): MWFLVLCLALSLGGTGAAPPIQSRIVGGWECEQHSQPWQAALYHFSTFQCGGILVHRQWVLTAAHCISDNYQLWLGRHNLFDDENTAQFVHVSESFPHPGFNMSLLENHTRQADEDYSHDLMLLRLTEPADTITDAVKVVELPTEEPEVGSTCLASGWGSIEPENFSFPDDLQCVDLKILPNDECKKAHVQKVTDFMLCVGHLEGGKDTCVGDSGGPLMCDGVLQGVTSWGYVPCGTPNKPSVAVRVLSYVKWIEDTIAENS

Chain of Trypsin (P00761 whole entry): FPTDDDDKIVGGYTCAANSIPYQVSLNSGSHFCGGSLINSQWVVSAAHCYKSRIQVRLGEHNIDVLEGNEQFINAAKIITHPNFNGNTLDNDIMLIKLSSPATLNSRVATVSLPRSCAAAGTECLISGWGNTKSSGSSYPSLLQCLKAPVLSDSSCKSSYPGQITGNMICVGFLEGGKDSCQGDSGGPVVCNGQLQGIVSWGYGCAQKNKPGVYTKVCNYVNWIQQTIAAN
Chain of Plasminogen (P00747 97-580 limits assumed): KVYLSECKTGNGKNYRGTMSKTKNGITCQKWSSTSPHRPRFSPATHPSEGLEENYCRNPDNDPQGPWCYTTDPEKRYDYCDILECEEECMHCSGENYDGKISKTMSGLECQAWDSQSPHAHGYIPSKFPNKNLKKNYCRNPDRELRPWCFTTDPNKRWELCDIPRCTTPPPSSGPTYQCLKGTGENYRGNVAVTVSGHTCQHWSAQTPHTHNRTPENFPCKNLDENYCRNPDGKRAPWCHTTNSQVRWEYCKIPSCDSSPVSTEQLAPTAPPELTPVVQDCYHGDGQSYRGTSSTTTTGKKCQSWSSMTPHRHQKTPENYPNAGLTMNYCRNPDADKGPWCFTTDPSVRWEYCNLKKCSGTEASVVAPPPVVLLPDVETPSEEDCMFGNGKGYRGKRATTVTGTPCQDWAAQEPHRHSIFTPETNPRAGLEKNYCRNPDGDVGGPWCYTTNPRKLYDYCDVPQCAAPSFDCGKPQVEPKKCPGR
Chain of Plasminogen (P00747 581-810 limits assumed): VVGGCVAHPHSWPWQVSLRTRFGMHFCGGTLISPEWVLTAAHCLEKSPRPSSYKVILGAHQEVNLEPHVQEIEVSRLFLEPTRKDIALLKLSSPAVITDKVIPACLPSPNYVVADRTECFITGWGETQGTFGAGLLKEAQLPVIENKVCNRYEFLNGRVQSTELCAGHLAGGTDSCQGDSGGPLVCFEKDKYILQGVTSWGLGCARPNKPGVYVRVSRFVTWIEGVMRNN
Chain of Vitamin K-dependent protein C (P04070 43-197 limits assumed): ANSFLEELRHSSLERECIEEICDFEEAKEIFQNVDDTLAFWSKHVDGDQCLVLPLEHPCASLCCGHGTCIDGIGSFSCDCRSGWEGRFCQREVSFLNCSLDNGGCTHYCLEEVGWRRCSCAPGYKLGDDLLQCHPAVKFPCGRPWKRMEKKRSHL
Chain of Vitamin K-dependent protein C (P04070 212-461 limits assumed): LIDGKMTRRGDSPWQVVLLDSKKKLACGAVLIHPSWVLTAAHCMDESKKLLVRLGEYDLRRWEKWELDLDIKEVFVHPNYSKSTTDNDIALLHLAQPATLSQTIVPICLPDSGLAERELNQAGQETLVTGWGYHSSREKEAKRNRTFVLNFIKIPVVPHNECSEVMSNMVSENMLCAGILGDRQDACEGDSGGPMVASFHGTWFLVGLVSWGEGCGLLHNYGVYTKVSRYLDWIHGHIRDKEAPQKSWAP
Chain of Plasma kallikrein (P03952 20-390 limits assumed): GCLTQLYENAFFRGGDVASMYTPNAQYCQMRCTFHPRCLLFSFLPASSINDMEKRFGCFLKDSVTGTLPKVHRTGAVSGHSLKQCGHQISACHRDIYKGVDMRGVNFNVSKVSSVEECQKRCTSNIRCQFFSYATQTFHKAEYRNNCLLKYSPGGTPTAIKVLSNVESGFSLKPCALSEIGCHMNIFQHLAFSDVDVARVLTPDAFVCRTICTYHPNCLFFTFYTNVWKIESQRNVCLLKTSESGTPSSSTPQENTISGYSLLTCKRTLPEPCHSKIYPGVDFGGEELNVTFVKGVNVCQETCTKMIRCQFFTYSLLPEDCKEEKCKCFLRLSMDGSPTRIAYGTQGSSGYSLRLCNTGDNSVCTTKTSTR
Chain of Plasma kallikrein (P03952 391-638 limits assumed): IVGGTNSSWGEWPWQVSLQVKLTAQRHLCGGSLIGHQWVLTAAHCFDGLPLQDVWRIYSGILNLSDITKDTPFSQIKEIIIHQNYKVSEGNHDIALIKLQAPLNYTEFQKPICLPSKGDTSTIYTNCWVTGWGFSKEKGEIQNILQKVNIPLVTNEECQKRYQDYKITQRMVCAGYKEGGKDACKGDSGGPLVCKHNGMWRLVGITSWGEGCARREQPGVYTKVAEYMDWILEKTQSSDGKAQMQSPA
Chain of Coagulation factor X (P00742 41-179 limits assumed): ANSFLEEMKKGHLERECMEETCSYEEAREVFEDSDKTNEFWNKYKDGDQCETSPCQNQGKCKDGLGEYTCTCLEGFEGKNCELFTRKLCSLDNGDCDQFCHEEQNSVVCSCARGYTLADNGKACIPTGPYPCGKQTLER
Chain of Coagulation factor X (P00742 235-488 limits assumed): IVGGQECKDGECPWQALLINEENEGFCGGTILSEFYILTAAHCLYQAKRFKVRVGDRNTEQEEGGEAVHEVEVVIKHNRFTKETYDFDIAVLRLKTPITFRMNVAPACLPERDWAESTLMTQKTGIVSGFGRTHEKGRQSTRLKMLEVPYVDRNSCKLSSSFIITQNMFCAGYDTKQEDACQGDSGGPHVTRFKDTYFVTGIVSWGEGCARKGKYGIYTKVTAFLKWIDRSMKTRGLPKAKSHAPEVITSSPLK
Chain of Serine protease 1 (P07477 whole entry): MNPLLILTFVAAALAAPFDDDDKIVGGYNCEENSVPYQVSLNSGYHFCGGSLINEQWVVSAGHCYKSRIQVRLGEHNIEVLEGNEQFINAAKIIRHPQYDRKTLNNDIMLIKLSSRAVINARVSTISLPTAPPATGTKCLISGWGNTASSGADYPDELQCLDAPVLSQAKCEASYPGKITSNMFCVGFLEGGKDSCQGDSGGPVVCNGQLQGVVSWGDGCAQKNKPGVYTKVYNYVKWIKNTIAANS
Chain of Cytochrome P450 2C9 (P11712 whole entry): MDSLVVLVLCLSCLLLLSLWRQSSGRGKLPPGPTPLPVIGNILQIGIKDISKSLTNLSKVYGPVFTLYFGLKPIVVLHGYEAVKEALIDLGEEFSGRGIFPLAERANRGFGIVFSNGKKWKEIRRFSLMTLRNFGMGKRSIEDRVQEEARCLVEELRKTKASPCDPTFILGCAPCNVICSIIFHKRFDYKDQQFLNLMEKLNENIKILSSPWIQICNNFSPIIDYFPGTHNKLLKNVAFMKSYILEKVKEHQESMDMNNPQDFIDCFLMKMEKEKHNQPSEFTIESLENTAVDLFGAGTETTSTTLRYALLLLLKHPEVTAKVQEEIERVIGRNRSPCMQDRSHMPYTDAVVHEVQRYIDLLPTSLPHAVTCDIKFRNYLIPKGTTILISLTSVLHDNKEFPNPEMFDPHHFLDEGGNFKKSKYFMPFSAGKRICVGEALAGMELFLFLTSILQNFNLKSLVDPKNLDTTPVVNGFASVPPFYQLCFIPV
Chain of Coagulation factor XI (P03951 19-387 limits assumed): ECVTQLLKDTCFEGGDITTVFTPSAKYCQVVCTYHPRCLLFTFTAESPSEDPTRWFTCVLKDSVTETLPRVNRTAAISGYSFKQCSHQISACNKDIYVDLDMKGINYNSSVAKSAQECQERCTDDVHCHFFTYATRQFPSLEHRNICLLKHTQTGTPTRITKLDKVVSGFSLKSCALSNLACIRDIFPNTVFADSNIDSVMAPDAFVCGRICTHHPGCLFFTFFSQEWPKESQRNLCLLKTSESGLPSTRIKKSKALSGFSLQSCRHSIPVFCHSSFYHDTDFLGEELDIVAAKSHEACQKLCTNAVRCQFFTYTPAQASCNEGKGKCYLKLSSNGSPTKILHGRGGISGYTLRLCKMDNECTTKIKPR
Chain of Coagulation factor XI (P03951 388-625 limits assumed): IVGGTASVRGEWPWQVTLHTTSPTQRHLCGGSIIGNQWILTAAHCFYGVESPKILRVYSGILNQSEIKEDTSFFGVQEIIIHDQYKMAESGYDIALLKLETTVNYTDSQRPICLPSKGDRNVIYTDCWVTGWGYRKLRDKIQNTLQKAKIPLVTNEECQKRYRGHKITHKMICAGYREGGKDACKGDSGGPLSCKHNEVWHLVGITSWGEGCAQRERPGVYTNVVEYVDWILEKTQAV
Chain of Coagulation factor XII (P00748 20-372 limits assumed): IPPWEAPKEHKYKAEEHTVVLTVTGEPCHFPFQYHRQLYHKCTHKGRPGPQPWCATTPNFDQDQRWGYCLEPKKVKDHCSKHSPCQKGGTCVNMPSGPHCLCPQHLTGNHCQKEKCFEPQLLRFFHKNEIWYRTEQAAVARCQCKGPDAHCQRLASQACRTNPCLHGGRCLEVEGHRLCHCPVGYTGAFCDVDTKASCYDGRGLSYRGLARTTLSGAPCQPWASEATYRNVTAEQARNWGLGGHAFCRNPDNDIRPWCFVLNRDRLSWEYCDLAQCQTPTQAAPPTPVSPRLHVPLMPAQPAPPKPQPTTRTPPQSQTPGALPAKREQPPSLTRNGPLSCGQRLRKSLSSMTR
Chain of Coagulation factor XII (P00748 373-615 limits assumed): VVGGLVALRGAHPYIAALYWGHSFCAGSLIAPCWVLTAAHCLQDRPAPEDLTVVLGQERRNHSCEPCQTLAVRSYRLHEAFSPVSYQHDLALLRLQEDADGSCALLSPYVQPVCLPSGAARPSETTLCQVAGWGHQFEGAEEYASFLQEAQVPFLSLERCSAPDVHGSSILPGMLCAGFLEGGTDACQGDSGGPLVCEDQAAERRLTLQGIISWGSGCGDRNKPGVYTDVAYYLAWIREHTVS

- Ki (Prothrombin): 884 nM
- Ki (Trypsin): 17.8 nM
- Ki [1]: 3900 nM
- Ki (Plasma kallikrein): 187 nM
- Ki (Coagulation factor X): 2510 nM
Structure (SMILES): N=C(N)c1ccc(CNC(=O)[C@@H]2Cc3ccc(cc3)NC(=O)CN3CCN(CC3)CC(=O)NCc3ccc(cc3)C[C@@H](NS(=O)(=O)Cc3ccccc3)C(=O)N2)cc1

- Ki (Prothrombin): 5870 nM
- Ki (Trypsin): 41.7 nM
- Ki [1]: > 10000 nM
- Ki (Plasma kallikrein): 440 nM
- Ki (Plasminogen): 0.76 nM
- Ki (Coagulation factor X): 9000 nM
Structure (SMILES): N=C(N)c1ccc(CNC(=O)[C@@H]2Cc3ccc(cc3)NC(=O)CN3CCCN(CC3)CC(=O)NCc3ccc(cc3)C[C@@H](NS(=O)(=O)Cc3ccccc3)C(=O)N2)cc1

Structure (SMILES): N=C(N)c1ccc(CNC(=O)[C@@H]2Cc3ccc(cc3)NC(=O)CN3CCN(CC3)CC(=O)Nc3ccc(cc3)C[C@@H](NS(=O)(=O)Cc3ccccc3)C(=O)N2)cc1.O=C(O)C(F)(F)F
- Ki (Coagulation factor XII): > 100000 nM
- Ki [2]: 8900 nM
- Ki [3]: > 100000 nM
- EC200 (Plasma [4]): >100 µM
- inhibition (Rattus norvegicus): -8%
- IC50 [5]: > 100000 nM
- Ki [6]: > 50000 nM
- Ki (Coagulation factor IX): > 100000 nM
- Ki (Serine protease 1): 44 nM
- Ki [7]: > 100000 nM
- solubility thermodynamic [8]: > 2000 µg/mL
- Ki (Prothrombin): 13900 nM
- inhibition at 10 µM [9]: -2%
- inhibition at 10 µM (hERG (KCNH2)): 7%
- inhibition at 10 µM [10]: 13%
- EC200 (Plasma [11]): >100 µM
- EC200 (Plasma [12]): >100 µM
- Ki (Trypsin): 62.6 nM
- IC50 [13]: > 10000 nM
- inhibition at 10 µM [14]: 1%
- IC50 (Cytochrome P450 2C9): > 100000 nM
- metabolised at 1 h [15]: 0%
- Ki [1]: > 25000 nM
- IC50 (Cytochrome P450 3A4): > 22000 nM
- Ki (Coagulation factor XI): 4700 nM
- IC50 (Cytochrome P450 2D6): > 40000 nM
- EC200 (Plasma [16]): 280 nM
- Ki (Coagulation factor X): > 10000 nM
- fraction unbound [17]: 0.61
- Ki (Kallikrein-1): > 50000 nM

- Ki (Prothrombin): 227 nM
- Ki (Trypsin): 3.4 nM
- Ki [1]: 39 nM
- Ki (Plasma kallikrein): 3.2 nM
- Ki (Coagulation factor X): 12.3 nM
Structure (SMILES): N=C(N)c1ccc(CNC(=O)[C@@H]2Cc3cccc(c3)NC(=O)CN3CCN(CC3)CC(=O)Nc3cccc(c3)C[C@@H](NS(=O)(=O)Cc3ccccc3)C(=O)N2)cc1

- Ki (Prothrombin): 376 nM
- Ki (Trypsin): 0.6 nM
- Ki [1]: 3800 nM
- Ki (Plasma kallikrein): 240 nM
- Ki (Plasminogen): 4 nM
- Ki (Coagulation factor X): 1260 nM
Structure (SMILES): N=C(N)c1ccc(CNC(=O)[C@@H]2Cc3ccc(cc3)NC(=O)CCN3CCN(CCC(=O)Nc4cccc(c4)C[C@@H](NS(=O)(=O)Cc4ccccc4)C(=O)N2)CC3)cc1

- Ki (Prothrombin): 8510 nM
- Ki (Trypsin): 55 nM
- Ki [1]: 4800 nM
- Ki (Plasma kallikrein): 242 nM
- Ki (Plasminogen): 1.62 nM
- Ki (Coagulation factor X): 3700 nM
Structure (SMILES): C[C@H]1CN2CC(=O)Nc3ccc(cc3)C[C@@H](NS(=O)(=O)Cc3ccccc3)C(=O)N[C@H](C(=O)NCc3ccc(C(=N)N)cc3)Cc3ccc(cc3)NC(=O)CN1C[C@@H]2C

- Ki (Prothrombin): 14100 nM
- Ki (Trypsin): 3 nM
- Ki [1]: > 10000 nM
- Ki (Plasma kallikrein): 392 nM
- Ki (Plasminogen): 0.57 nM
- Ki (Coagulation factor X): 7360 nM
Structure (SMILES): N=C(N)c1ccc(CNC(=O)[C@@H]2Cc3ccc(cc3)NC(=O)CN3CCCN(CC3)CC(=O)Nc3ccc(cc3)C[C@@H](NS(=O)(=O)Cc3ccccc3)C(=O)N2)cc1

From ChEMBL document CHEMBL2311491, “Development of new cyclic plasmin inhibitors with excellent potency and selectivity” (J Med Chem, 2013)
